Published values of several laboratories.
Each line is one published result; the experiments were not run side by side.
Target: Phosphatidylinositol 5-phosphate 4-kinase type-2 gamma (PIP4K2C, Homo sapiens, UniProt Q8TBX8)
Residues used in one study (Q8TBX8 1-421): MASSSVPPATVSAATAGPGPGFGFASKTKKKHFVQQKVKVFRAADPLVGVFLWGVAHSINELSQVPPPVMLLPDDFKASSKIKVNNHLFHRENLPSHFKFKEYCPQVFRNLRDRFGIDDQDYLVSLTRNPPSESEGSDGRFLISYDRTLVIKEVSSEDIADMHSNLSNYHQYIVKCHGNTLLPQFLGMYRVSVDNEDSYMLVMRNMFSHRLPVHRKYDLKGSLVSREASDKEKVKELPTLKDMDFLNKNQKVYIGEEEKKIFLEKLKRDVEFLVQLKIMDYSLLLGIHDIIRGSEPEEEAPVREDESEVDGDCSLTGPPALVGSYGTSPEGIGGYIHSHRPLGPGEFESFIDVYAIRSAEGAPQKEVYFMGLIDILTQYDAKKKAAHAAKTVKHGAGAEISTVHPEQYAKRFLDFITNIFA

SMILES	effect on	technique	concentration	remaining binding [%]
CN(C)c1ncc(F)c(-c2cnn3ncccc23)n1	binding	–	1 µM	95
Cn1cc(Cl)c2c(Oc3c(F)cc(Nc4cc(Cl)nc(N)n4)cc3F)ccnc21	cell-free assay	competition with immobilised ligand	0.1 µM	96
CN(c1nccc(-c2cnn3ncccc23)n1)C1CC1	binding	–	1 µM	100
Cc1c(NC(=O)c2cc(C(N)=O)nc3cc(F)ccc23)c(C(F)(F)F)nn1Cc1ccc(C(C)(C)C)cc1	cell-free assay	competition with immobilised ligand	1 µM	76
C[C@@H](c1ccc(-n2cnc3c(N)ncnc32)cc1)N1CCc2nn(C)c(Cc3ccccc3)c2C1=O	binding	competition with immobilised ligand	0.1 µM	96
CCS(=O)(=O)c1cc2cc(C[C@](O)(CC(C)(C)c3ccc(F)cc3C(N)=O)C(F)(F)F)[nH]c2cn1	cell-free assay	competition with immobilised ligand	1 µM	100
CC1CCCN1c1nccc(-c2cnn3ncccc23)n1 (stereo not shown)	binding	–	1 µM	100
CNCc1ccccc1-c1csc([C@H](C)Nc2nc(C)nc3cc(OC)c(OC)cc23)c1	cell-free assay	competition with immobilised ligand	1 µM	100
COc1cnc(Nc2cccc(S(N)(=O)=O)c2)nc1N1CCN(c2ccccc2)C(=O)C1	binding	competition with immobilised ligand	1 µM	0.95
FC(F)(F)Oc1cccc(-c2cnc3ccc(-c4ccncc4)nn23)c1	cell-free assay	competition with immobilised ligand	5 µM	32
CN(CCCC(F)(F)F)c1nccc(-c2cnn3ncccc23)n1	binding	–	1 µM	100
NS(=O)(=O)c1cc(NC(=O)Cc2ccccc2)ccc1Oc1cccc(Cl)c1	cell-free assay	competition with immobilised ligand	1 µM	100
C[C@@H]1CCN(c2nccc(-c3cnn4ncccc34)n2)C1	binding	–	1 µM	40
O=C(NCCCN1CCOCC1)c1ccc(Nc2nccc(-c3cc4ccccc4s3)n2)cc1	binding	competition with immobilised ligand	1 µM	1.9
CNC(=O)c1ccc(Nc2ncc(C(F)(F)F)c(NCc3nccnc3N(C)S(C)(=O)=O)n2)cc1	cell-free assay	competition with immobilised ligand	0.1 µM	40
CCN1CCN(Cc2ccc(C(=O)Nc3ccc(C)c(Oc4ccc5c(c4)CC(=O)N5)c3)cc2C(F)(F)F)CC1	binding	competition with immobilised ligand	1 µM	100
Cc1cnc(Nc2ccc(C(=O)N3CCC(N4CCCC4)CC3)cc2)nc1-c1cc2ccccc2s1	binding	competition with immobilised ligand	1 µM	5.6
O=C(Nc1c[nH]nc1C(=O)NC1CCNCC1)c1cc(F)cc(F)c1	binding	competition with immobilised ligand	1 µM	76
Cc1cc(-n2nc(Cc3cc(F)cc(C(F)(F)F)c3)nc2C)ccc1C(N)=O	cell-free assay	competition with immobilised ligand	1 µM	100
O=C(c1ccc(Nc2nccc(-c3cc4ccccc4s3)n2)cc1)N1CCC(N2CCCC2)CC1	binding	competition with immobilised ligand	1 µM	1.4
N[C@H]1CCN(c2nccc(-c3cnn4ncccc34)n2)C1	binding	–	1 µM	81
C=CC(=O)N1CCC(C(=O)NCC(=O)N2CCN(c3nc(-c4cnc(N)nc4C(F)F)nc(N4CCOCC4)n3)CC2)CC1	binding	competition with immobilised ligand	1 µM	95
